Source: ChEMBL document CHEMBL1159388, “Steroidal glycosides from the rhizomes of Dioscorea spongiosa” (2003)
Where a SMILES comes first, the peptide text is derived from it. Bridges are numbered along the chain shown (N, C = ends). [ ]: non-standard residue; d: D form. Asu = N[C@@H](CCCCCC(=O)O)C(=O)O

Tests used:
Assay type in all cases: functional
[1] = Antiosteoporotic activity in mouse parietal bone assessed as inhibition of parathyroid hormone induced bone resorption at 200 uM
Summary of the method: (§1)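 Mice aged 2 days received 45CaCl2 (2 μCi) subcutaneously; parietal bones were taken 2 days later and cultured on grids at the gas-liquid interface. Medium was Ham's F-12 with NaHCO3, 1.0 mM CaCl2 and 5% heat-inactivated horse serum, at 37 °C under 5% CO2. After 24 h preculture, bones were exposed to PTH (2×10^-9 M final) plus sample for 6 days, medium changed at day 3. Four bones per group.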

[2] = Antiosteoporotic activity in mouse parietal bone assessed as inhibition of parathyroid hormone induced bone resorption by measuring 45Ca release at 200 uM by scintillation counting; set-up: scale not given: the % may be the effect or the level left; summary of the method: as §1
[3] = Antiosteoporotic activity in mouse parietal bone assessed as inhibition of parathyroid hormone induced bone resorption by measuring 45Ca release at 20 uM by scintillation counting; set-up: scale not given: the % may be the effect or the level left; summary of the method: as §1
[4] = Antiosteoporotic activity in mouse parietal bone assessed as inhibition of parathyroid hormone induced bone resorption by measuring 45Ca release by scintillation counting; set-up: scale not given: the % may be the effect or the level left; summary of the method: as §1

C=C[C@@H](CCCCC)O[C@H]1O[C@H](CO[C@@H]2OC[C@H](O)[C@H](O)[C@H]2O)[C@@H](O)[C@H](O)[C@H]1O
inhibition (INH) [1]: 61.6%
Activity [2]: 20.7%
Activity [3]: 23.8%

CC(C)C[C@H](NC(=O)[C@H](CCCCN)NC(=O)CNC(=O)[C@H](CC(C)C)NC(=O)[C@@H](NC(=O)[C@@H]1CCCCCC(=O)N[C@@H](CO)C(=O)N[C@@H](CC(N)=O)C(=O)N[C@@H](CC(C)C)C(=O)N[C@@H](CO)C(=O)N[C@@H]([C@@H](C)O)C(=O)N1)C(C)C)C(=O)N[C@@H](CO)C(=O)N[C@@H](CCC(N)=O)C(=O)N[C@@H](CCC(=O)O)C(=O)N[C@@H](CC(C)C)C(=O)N[C@@H](Cc1cnc[nH]1)C(=O)N[C@@H](CCCCN)C(=O)N[C@@H](CC(C)C)C(=O)N[C@@H](CCC(N)=O)C(=O)N[C@H](C(=O)N[C@@H](Cc1ccc(O)cc1)C(=O)N1CCC[C@H]1C(=O)N[C@@H](CCCNC(=N)N)C(=O)N[C@H](C(=O)N[C@@H](CC(=O)O)C(=O)N[C@H](C(=O)NCC(=O)N[C@@H](C)C(=O)NCC(=O)N[C@H](C(=O)N1CCC[C@H]1C(N)=O)[C@@H](C)O)C(C)C)[C@@H](C)O)[C@@H](C)O [ELCITONIN] (SNLST[Asu]VLGKLSQELHKLQTYPRTDVGAGTP-NH2; lactam N-6)
Activity [4]: 18.4%

CC(=O)[C@H]1[C@@H](OC(=O)CCC(C)CO[C@@H]2O[C@H](CO)[C@@H](O)[C@H](O)[C@H]2O)C[C@H]2[C@@H]3CC=C4C[C@@H](O[C@@H]5O[C@H](CO)[C@@H](O[C@@H]6O[C@@H](C)[C@H](O)[C@@H](O)[C@H]6O)[C@H](O)[C@H]5O[C@@H]5O[C@@H](C)[C@H](O)[C@@H](O)[C@H]5O)CC[C@]4(C)[C@H]3CC[C@@]21C (stereo partly drawn) [HYPOGLAUCIN G]
inhibition (INH) [1]: 66.7%
Activity [2]: 19.2%
Activity [3]: 22.8%

CO[C@]1(CC[C@@H](C)CO[C@@H]2O[C@H](CO)[C@@H](O)[C@H](O)[C@H]2O)O[C@H]2C[C@H]3[C@@H]4CC=C5C[C@@H](O[C@@H]6O[C@H](CO)[C@@H](O[C@@H]7O[C@@H](C)[C@H](O)[C@@H](O)[C@H]7O)[C@H](O)[C@H]6O[C@@H]6O[C@@H](C)[C@H](O)[C@@H](O)[C@H]6O)CC[C@]5(C)[C@H]4CC[C@]3(C)[C@H]2[C@@H]1C [METHYLPROTODIOSCIN]
inhibition (INH) [1]: 89.9%
Activity [2]: 17.4%
Activity [3]: 24.9%

CC(C)CC[C@H](O)[C@@H](C)[C@H]1[C@@H](O[C@@H]2O[C@H](CO)[C@@H](O)[C@H](O)[C@H]2O)C[C@H]2[C@@H]3CC=C4C[C@@H](O[C@@H]5O[C@H](CO)[C@@H](O[C@@H]6O[C@@H](C)[C@H](O)[C@@H](O)[C@H]6O)[C@H](O)[C@H]5O[C@@H]5O[C@@H](C)[C@H](O)[C@@H](O)[C@H]5O)CC[C@]4(C)[C@H]3CC[C@]12C [SPONGIOSIDES A]
inhibition (INH) [1]: 63.6%
Activity [2]: 17.1%
Activity [3]: 30.9%
